# Rows were chosen to be rich in hits. Some 4.3% of all compounds tested hit in one or more screens of this group.
# APP 5'UTR act – activates APP 5'UTR luciferase reporter. SH-SY5Y APP 5'UTR luciferase reporter, luminescence; zero percent = DMSO vehicle wells. activation, % at 2 µM. 1% of 190,000 active;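 active means activation above a set limit, based on mean plus 3 SD of controls, cut at about 140% in these data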
# STAT1 act – activators of IFN-gamma induced STAT1 signaling | NIH 3T3 STAT1-luciferase reporter, luminescence; 100% = IFN-gamma alone, no compound | activation (% of control), % at 5.5 µM | 2.6% of 200,000 active;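 active means activation above the screen-wide mean activation plus 3 SD, cut at about 130% in these data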;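 further: raw ratio to IFN-gamma control signal so 100% means no change and 0% no light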
# FLuc inh counter – counter-screen for luciferase assay inhibitors: firefly luciferase inhibition; 1.5% of 200,000 active; ATPLite firefly luciferase biochemical luminescence, 10 min; inhibition, % at 10 µM;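 active means inhibition above about 50% when tested at 10 µM, limit read from the data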
# Target sequence (P08659 whole entry, looked up): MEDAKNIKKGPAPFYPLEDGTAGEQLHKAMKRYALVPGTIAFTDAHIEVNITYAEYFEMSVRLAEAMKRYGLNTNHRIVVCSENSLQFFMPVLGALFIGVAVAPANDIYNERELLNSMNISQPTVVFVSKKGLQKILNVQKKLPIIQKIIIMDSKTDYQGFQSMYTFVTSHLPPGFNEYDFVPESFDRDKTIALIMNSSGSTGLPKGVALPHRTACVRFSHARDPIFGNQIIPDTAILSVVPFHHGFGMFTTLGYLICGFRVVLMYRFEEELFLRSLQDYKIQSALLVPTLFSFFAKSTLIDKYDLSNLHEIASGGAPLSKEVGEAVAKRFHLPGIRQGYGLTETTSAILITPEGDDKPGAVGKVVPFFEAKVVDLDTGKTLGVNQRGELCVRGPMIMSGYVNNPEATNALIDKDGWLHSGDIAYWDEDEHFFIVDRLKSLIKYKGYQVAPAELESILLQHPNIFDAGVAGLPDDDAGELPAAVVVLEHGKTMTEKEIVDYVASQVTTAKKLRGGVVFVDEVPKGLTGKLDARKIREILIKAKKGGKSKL
# NF-kB expr up – compounds increasing NF-kB expression in human neuronal cells; NF-kB reporter expression; hits give high values; fold change at 12.5 µM; 1.6% of 190,000 active; AID 1239; in the data active means fold change above about 3.3
# FLuc stim CS – firefly luciferase counter-screen for stimulation assays | ATPlite luciferase biochemical, luminescence, 10 min; 0 = ATP-free wells, 1 = DMSO control | activation factor at 10 µM | 200,000 tested, under 10 active;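 active means luciferase activation factor, scaled between plate controls, of at least 2 with compound at 10 µM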
#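 Assay system: Luciferase/luciferin detection reagent, cell-free biochemical luciferase assay / Read-out: luciferase activation / Benchmarks: No-ATP low control, compound-free enzyme-plus-ATP high control / Medium: PBS buffer for ATP / Detection: luminescence measurement of luciferase light output / Schedule: 10 min at ambient temperature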
# Active calls of the source: *.
SMILES,APP 5'UTR act,STAT1 act,FLuc inh counter,NF-kB expr up,FLuc stim CS
COc1ccc(C(=O)CSc2n[nH]c(C)n2)cc1[N+](=O)[O-],-3,99,-2,0.97,1
COc1ccc(-c2nnc(N(C)C(=O)C3CCCO3)s2)cc1 (stereo not drawn),55,121,24,2.6,0.8
COc1ccc(NC(=S)N(CCCN2CCCC2)Cc2cccn2Cc2ccc(Cl)cc2)cc1Cl,-10,97,-10,0.75,1.1
O=C(Nc1ccc(Cl)cc1)c1ccc2c(c1)OCO2,193*,139*,45,6.8*,0.6
COC(=O)Nc1ccc(=O)n(Cc2c(Cl)cccc2Cl)c1,-7,102,-9,0.97,1.1
Cc1cccc(NC(=O)Nc2cc(C)on2)c1,12,120,8,1.7,0.9
CCOc1ccc(/C=C/C(=O)Nc2ccc(OC)cc2[N+](=O)[O-])cc1,8,98,-6,0.88,1.1
O=C(Nc1cccc(Cl)c1)Nc1nc(-c2ccc(Cl)cc2)cs1,5,85,-4,1.2,1
Cc1ccc(-c2nc3cccnc3s2)cc1NS(C)(=O)=O,61,139*,20,1.1,0.8
COc1ccc(OCCn2c(=O)sc3ccccc32)cc1,57,137*,16,1.8,0.8
O=C(O)CSc1nc2c(cnn2-c2ccccc2)c(=O)n1-c1ccc(Br)cc1,-24,103,-5,1.3,1
Cc1ccc(S(=O)(=O)N(Cc2cc3cc4c(cc3[nH]c2=O)OCCO4)CC2CCCO2)cc1 (stereo not drawn),0,108,-7,1.1,1.1
CC1(C)NC(=O)N(CC(=O)OCC(=O)Nc2cccc(S(N)(=O)=O)c2)C1=O,2,102,0,0.87,1
O=C(CCCOc1ccccc1)Nc1nccs1,1,99,0,1.1,1
O=C(O)c1ccc(N=NNc2cccc([N+](=O)[O-])c2)cc1,83,143*,-1,4.1*,1
CC(=O)c1cc(N2CCOCC2)ccc1[N+](=O)[O-],10,104,-4,5.6*,1
CCCN1CCc2c(sc(NC(=S)NC(=O)c3ccccc3)c2C#N)C1,36,116,6,0.85,0.9
COc1ccc(NC2=Nc3ccccc3CC2)cc1,102,132*,5,3.7*,1
COC(=O)c1ccc2nc(NC(=O)C(C)(C)C)sc2c1,108,31,95*,1.1,0
O=C(Nc1ccccc1)OCCCc1ccccc1,33,140*,0,2.6,1
Oc1c(C=NCc2ccccc2)sc2ccccc12,11,143*,19,3.5*,0.8
O=C(N/N=C/c1ccc(Br)s1)c1c[nH]c2ccccc12,64,138*,6,1.2,0.9
COCCNC(=O)COc1ccc(C)cc1C(=O)c1cc(C#N)c(=O)n(C2CC2)c1,-17,99,-2,1.2,1
CC(Sc1nnc(NC2CCCCC2)s1)C(=O)Nc1ccc2c(c1)C(=O)c1ccccc1C2=O (stereo not drawn),32,142*,-2,1.2,1
CCOc1ccc2nc(N/C(N)=N/C(=S)Nc3ccc(C)c(C)c3)nc(C)c2c1,-5,91,-9,1.1,1.1
SMILES,APP 5'UTR act,STAT1 act,FLuc inh counter,NF-kB expr up,FLuc stim CS
CCOC(=O)c1sc(NC(=O)Nc2ccc(Cl)cc2)nc1C,21,129*,4,1.8,1
CCOc1ccc(N/C=C/C(=O)c2ccccc2)c([N+](=O)[O-])c1,157*,87,94*,1,0.1
Cc1cc(-c2nnc(CCC(=O)N(CC3CCC3)CC3CCCO3)o2)no1 (stereo not drawn),27,121,-6,1.9,1.1
CCCn1c(O)c(N=N)c2ccccc21,-16,100,-6,1,1.1
O=S(=O)(c1ccccc1)c1cnc(-c2ccccc2)nc1N1CCCC1,-13,146*,-6,1.6,1.1
O=C(O)COc1ccc(/C=N/Nc2nc(Nc3ccccc3)nc(N3CCCCC3)n2)cc1,-8,103,55*,1.2,0.5
CCn1ccc(-c2ccccc2)c(C#N)c1=O,1,101,-8,0.89,1.1
CCOC(=O)C(C)On1c(-c2ccccc2)nc2ccc([N+](=O)[O-])cc21 (stereo not drawn),95,132*,6,2.7,0.9
CC(=O)c1cccc(NS(=O)(=O)c2ccc(N/C=C\C(=O)c3ccc(C)cc3)cc2)c1,4,87,-6,1,1.1
O=C(Cc1ccccc1)O/N=C1\CCCc2ccccc21,-1,107,24,1.4,0.8
COc1ccc(NC(=O)CN(C)C(=O)c2oc3ccccc3c2C)cc1,8,95,0,0.87,1
CSc1nnc(NC(=O)c2ccc(S(=O)(=O)N(C)C)cc2)s1,79,123,60*,1.7,0.4
O=C(/C=C/c1ccco1)c1ccc(O)cc1,79,99,49,3.3*,0.5
C=CCn1c(C)cc(C(=O)CSc2nc3ccccc3c(=O)[nH]2)c1C,34,134*,18,2,0.8
COc1cc(C=O)ccc1OCc1cccc(Br)c1,58,130*,30,1.1,0.7
CC(C)c1ccc(C(=O)NC2=NCCS2)cc1,167*,145*,84*,1.1,0.2
CCC(=O)c1cc(F)c(N2CCN(S(=O)(=O)c3ccc(C)cc3)CC2)cc1C,9,98,-2,0.7,1
CNS(=O)(=O)c1ccc2nc(NC(=O)/C=C/c3ccco3)sc2c1,29,131*,-2,1.1,1
CC1CCCC/C1=N\NC(=S)Nc1cccnc1 (stereo not drawn),26,102,-3,4.9*,1
CC1(c2ccc(Cl)cc2)NC(=O)N(CC(=O)NC(=O)NCc2ccco2)C1=O (stereo not drawn),-17,98,-9,1.1,1.1
Cc1ccc(-c2csc(NC(=O)/C=C/c3ccco3)c2C(=O)O)cc1,63,138*,64*,1.7,0.4
CC(C)(C)c1ccccc1N=Cc1ccc2ccccc2n1,-1,103,-4,1.1,1
CCOC(=O)c1c(/N=C/N(C)C)sc(/C=N/Nc2ccccc2)c1-c1ccc(Cl)cc1,2,104,-1,0.93,1
O=C(NCc1ccccn1)C(C(=O)c1cccc([N+](=O)[O-])c1)n1cc(Cl)ccc1=O (stereo not drawn),-5,111,-6,1.1,1.1
O=C(Nc1cccc(-c2nc3ccccc3s2)c1)c1cccs1,7,140*,2,1.9,1
CN(C)c1ccc(NC(=O)c2sc(SCC(=O)Nc3ccc(Br)cc3)nc2N)cc1,5,96,-4,0.94,1
COc1ccc2c(c1)CC/C(=C\C=C\c1ccccc1OC)C2=O,48,110,52*,1.7,0.5
COc1ccc(/C=C/CN2CCN(Cc3ccc(F)cc3)C(CCO)C2)cc1 (stereo not drawn),-14,104,-7,1.1,1.1
COc1ccccc1NC(=O)/C=C/c1ccc2c(c1)OCO2,45,134*,61*,2.1,0.4

# Screening data deposited in PubChem BioAssay by several laboratories.
